Measurements taken from ChEMBL document CHEMBL4002604, “Evaluation of biological properties of 3,3',4,4'-benzophenonetetracarboxylic dianhydride derivatives and their ability to inhibit hexokinase activity” (2017).

How the values were obtained:
[1] = molecular target: T1, Hexokinase-2 (Mus musculus) (UniProt O08528); test: Inhibition of HK2 isolated from mouse undifferentiated P19 cell lysates using [U-14C]-labeled glucose as substrate in presence of ATP and NADP by G6PD enzyme coupled spectrophotometric assay; settings: in the assay text read “glucose” for “[U-14C]-labeled glucose”
T1 sequence (whole entry): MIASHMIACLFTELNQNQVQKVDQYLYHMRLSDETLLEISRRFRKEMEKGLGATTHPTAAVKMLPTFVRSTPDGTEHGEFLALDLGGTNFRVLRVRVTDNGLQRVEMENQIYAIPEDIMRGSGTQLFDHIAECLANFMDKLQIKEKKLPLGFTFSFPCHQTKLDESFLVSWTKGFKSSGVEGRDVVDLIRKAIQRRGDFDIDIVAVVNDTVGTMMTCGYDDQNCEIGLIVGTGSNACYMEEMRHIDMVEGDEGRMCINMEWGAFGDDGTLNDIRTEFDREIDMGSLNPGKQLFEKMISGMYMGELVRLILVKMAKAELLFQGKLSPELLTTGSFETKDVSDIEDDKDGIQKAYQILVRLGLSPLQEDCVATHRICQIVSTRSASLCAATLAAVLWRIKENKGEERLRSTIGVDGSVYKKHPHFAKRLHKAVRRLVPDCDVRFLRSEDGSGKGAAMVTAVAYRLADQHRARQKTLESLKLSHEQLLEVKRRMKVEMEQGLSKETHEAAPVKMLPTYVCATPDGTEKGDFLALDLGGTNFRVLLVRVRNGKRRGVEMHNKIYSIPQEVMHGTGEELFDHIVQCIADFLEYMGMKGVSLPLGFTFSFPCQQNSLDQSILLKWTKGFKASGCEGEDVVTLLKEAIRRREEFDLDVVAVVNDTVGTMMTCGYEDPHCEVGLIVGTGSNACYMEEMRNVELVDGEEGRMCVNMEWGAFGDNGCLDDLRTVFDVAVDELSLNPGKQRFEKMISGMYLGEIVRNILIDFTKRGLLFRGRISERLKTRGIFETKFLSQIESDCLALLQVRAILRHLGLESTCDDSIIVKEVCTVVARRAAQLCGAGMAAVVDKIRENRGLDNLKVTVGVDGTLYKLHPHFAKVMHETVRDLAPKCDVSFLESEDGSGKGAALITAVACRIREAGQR
In short: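 Coupled hexokinase assay at 340 nm following G6P-dependent NADP→NADPH conversion. Enzyme source is freshly prepared, centrifuged undifferentiated P19 lysate supernatant or recombinant human HKII. Buffer: 100 mM Tris-HCl pH 8.0, 0.5 mM EDTA, 10 mM MgCl2, 2 mM glucose, 0.1 mM NADP, 0.1 U/ml G6PD. Preincubated 10 min at 37°C; reaction started with 10 mM ATP. Means ± SD, 4 experiments, at least 4 repeats each.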

[2] = system: P19; test: Cytotoxicity against differentiated mouse P19 cells assessed as mitochondrial superoxide anion level at 1 uM after 72 hrs by MitoSox dye based fluorescence assay relative to control; format: functional
In short: (§1)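 Undifferentiated (P19SCs) or differentiated (P19dCs) P19 cells incubated 24 or 72 h with 1 or 100 µM. Mitochondrial membrane potential and mitochondrial superoxide levels measured and expressed relative to untreated control. Means ± SD from 4 independent measurements, at least 4 repeats each. Significance at p<0.05.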

[3] = system: P19; test: Cytotoxicity against undifferentiated mouse P19 cells assessed as mitochondrial membrane potential at 100 uM after 72 hrs by TMRF dye based fluorescence assay relative to control; format: functional; in short: as §1
[4] = system: P19; test: Cytotoxicity against undifferentiated mouse P19 cells assessed as cell mass at 1 to 100 uM after 24 hrs by SRB assay relative to control; format: functional
In short: (§2)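 Cell mass by SRB assay in P19 cells (CRL-1825), either undifferentiated (P19SCs) or differentiated (P19dCs). Cells exposed to 1, 10 or 100 µM for 24, 48 or 72 h. Values expressed relative to untreated control. Means ± SD from at least 4 independent measurements, 6 repeats each. Significance vs control at p<0.05.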

[5] = system: P19; test: Cytotoxicity against differentiated mouse P19 cells assessed as mitochondrial superoxide anion level at 100 uM after 72 hrs by MitoSox dye based fluorescence assay relative to control; format: functional; in short: as §1
[6] = system: P19; test: Cytotoxicity against differentiated mouse P19 cells assessed as mitochondrial membrane potential at 100 uM after 72 hrs by TMRF dye based fluorescence assay relative to control; format: functional; in short: as §1
[7] = system: P19; test: Cytotoxicity against undifferentiated mouse P19 cells assessed as mitochondrial superoxide anion level at 100 uM after 72 hrs by MitoSox dye based fluorescence assay relative to control; format: functional; in short: as §1
[8] = system: P19; test: Cytotoxicity against undifferentiated mouse P19 cells assessed as metabolic activity at 1 to 100 uM after 48 hrs by resazurin assay relative to control; format: functional
In short: (§3)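 Metabolic activity by resazurin reduction in undifferentiated (P19SCs) or differentiated (P19dCs) P19 cells. Exposure to 1, 10 or 100 µM for 24, 48 or 72 h. Read-out relative to untreated control. Significance vs control at p<0.05.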

[9] = system: P19; test: Cytotoxicity against differentiated mouse P19 cells assessed as mitochondrial superoxide anion level at 1 uM after 24 hrs by MitoSox dye based fluorescence assay relative to control; format: functional; in short: as §1
[10] = system: P19; test: Cytotoxicity against differentiated mouse P19 cells assessed as cell mass at 1 to 100 uM after 24 hrs by SRB assay relative to control; format: functional; in short: as §2
[11] = system: P19; test: Cytotoxicity against differentiated mouse P19 cells assessed as metabolic activity at 1 to 100 uM after 24 hrs by resazurin assay relative to control; format: functional; in short: as §3
[12] = system: P19; test: Cytotoxicity against differentiated mouse P19 cells assessed as mitochondrial membrane potential at 1 uM after 72 hrs by TMRF dye based fluorescence assay relative to control; format: functional; in short: as §1
[13] = system: P19; test: Cytotoxicity against undifferentiated mouse P19 cells assessed as mitochondrial membrane potential at 1 uM after 72 hrs by TMRF dye based fluorescence assay relative to control; format: functional; in short: as §1

inhibition [1]: Dose-dependent effect
Compound: O=C(c1ccc2c(c1)C(=O)N(c1cccc(O)c1)C2=O)c1ccc2c(c1)C(=O)N(c1cccc(O)c1)C2=O
Activity [2]: 105.3%
Activity [3]: 131.1%
Activity [4]: 103.3%
Activity [5]: 149.1%
Activity [6]: 50.9%
Activity [7]: 108.3%
Activity [8]: 76.5%
Activity [9]: 112.2%
Activity [10]: 100%
Activity [11]: 100%
Activity [12]: 87.8%
Activity [13]: 110.4%
